From ChEMBL document CHEMBL5104117, “Armeniaspirol analogues with more potent Gram-positive antibiotic activity show enhanced inhibition of the ATP-dependent proteases ClpXP and ClpYQ” (RSC Med Chem, 2022)
pKi: −log10 of the molar value. Converted amounts (≈) assume the structure as drawn. The source made the active and inactive calls. The calls are words filed in the database; no cut-off is given here.

How the values were obtained:
Staphylococcus aureus [1] = assay: Antibiotic activity against methicillin-resistant Staphylococcus aureus IA116-USA100 assessed as inhibition of bacterial growth incubated for 16 hrs by microtiter broth dilution method; type: functional
How it was run: (§1)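 Microtiter broth dilution assay in liquid medium, run alongside MBC determination, against a Gram-positive panel; the MIC was read as growth inhibition.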

Staphylococcus aureus [2] = assay: Antibiotic activity against methicillin-resistant Staphylococcus aureus MN8-USA200 assessed as inhibition of bacterial growth incubated for 16 hrs by microtiter broth dilution method; type: functional; how it was run: as §1
Staphylococcus aureus [3] = assay: Antibiotic activity against methicillin-resistant Staphylococcus aureus LAC-Fitz-USA300 assessed as inhibition of bacterial growth incubated for 16 hrs by microtiter broth dilution method; type: functional; how it was run: as §1
Staphylococcus aureus [4] = assay: Antibiotic activity against methicillin-resistant Staphylococcus aureus MW2-USA400 assessed as inhibition of bacterial growth incubated for 16 hrs by microtiter broth dilution method; type: functional; how it was run: as §1
Enterococcus faecalis [5] = assay: Antibiotic activity against vancomycin resistant Enterococcus faecalis NJ3 assessed as inhibition of bacterial growth incubated for 16 hrs by microtiter broth dilution method; type: functional; how it was run: as §1
Pseudomonas aeruginosa [6] = assay: Antibiotic activity against Pseudomonas aeruginosa PA01 assessed as inhibition of bacterial growth incubated for 16 hrs by microtiter broth dilution method; type: functional
Staphylococcus aureus [7] = assay: Bacteriostatic activity against methicillin-resistant Staphylococcus aureus IA116-USA100 assessed as inhibition of bacterial growth by microtiter broth dilution method; type: functional, organism-based
Staphylococcus aureus [8] = assay: Bacteriostatic activity against methicillin-resistant Staphylococcus aureus MN8-USA200 assessed as inhibition of bacterial growth by microtiter broth dilution method; type: functional, organism-based
Staphylococcus aureus [9] = assay: Bacteriostatic activity against methicillin-resistant Staphylococcus aureus LAC-Fitz-USA300 assessed as inhibition of bacterial growth by microtiter broth dilution method; type: functional, organism-based
Staphylococcus aureus [10] = assay: Bacteriostatic activity against methicillin-resistant Staphylococcus aureus MW2-USA400 assessed as inhibition of bacterial growth by microtiter broth dilution method; type: functional, organism-based
Enterococcus faecalis [11] = assay: Bacteriostatic activity against vancomycin resistant Enterococcus faecalis NJ3 assessed as inhibition of bacterial growth by microtiter broth dilution method; type: functional, organism-based
Pseudomonas aeruginosa [12] = assay: Bacteriostatic activity against Pseudomonas aeruginosa PA01 assessed as inhibition of bacterial growth by microtiter broth dilution method; type: functional, organism-based
Staphylococcus aureus [13] = assay: Inhibition of ClpX/ClpP activity in methicillin-resistant Staphylococcus aureus USA300 assessed as increase in urease activation incubated of overnight by phenol red dye based microplate reader analysis
How it was run: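 Cell-based ClpXP readout in MRSA USA300 grown in Christensen's urea medium with phenol red indicator. ClpXP inhibition raises urease activity, which hydrolyses urea and releases ammonia, and the rising pH turns the medium from yellow to red. Minimum effective concentration (MEC) was taken as the lowest level that raised urease activity above background.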

[14] = Inhibition of C-terminal His tagged Bacillus subtilis ClpY/ClpQ expressed in Escherichia coli BL21 (DE3) using Cbz-Gly-Gly-Leu-AMC as peptide substrate by Cheng-prusoff equation analysis
How it was run: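 Recombinant purified B. subtilis ClpYQ was used for inhibition kinetics. Peptide hydrolysis of the fluorogenic substrate Cbz-GGL-AMC at 100 μM was followed over a range of compound concentrations to give a dose-response curve.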

Escherichia coli = assay: Antibiotic activity against Escherichia coli with delta.tolC mutation assessed as inhibition of bacterial growth by microtiter broth dilution method; type: functional, organism-based
[15] = Toxicity in sheep RBC assessed as induction of hemolysis at 200 uM and measured after 1 hr relative to control; type: cell-based, Ovis aries, Erythrocyte; details: sheep red blood cells, read-out: Activity
How it was run: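 Hemolytic activity was measured as percent lysis of sheep erythrocytes, with compound tested up to 200 μM.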

[16] = Cytotoxicity against human A549 cells assessed as number of viable cells at 100 uM incubated for 24 hrs by calcein-AM and ethidium homodimer-1 staining based flow cytometry; type: toxicity, cell-based; details: read-out: Activity
How it was run: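 A549 human lung epithelial carcinoma cells were incubated with compound at up to 100 μM and stained with calcein-AM and ethidium homodimer-1. Viable and dead fractions were determined by confocal microscopy and flow cytometry, against a vehicle control.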

Staphylococcus aureus [17] = assay: Antibiotic activity against methicillin-resistant Staphylococcus aureus USA300 assessed as inhibition of bacterial growth incubated for 16 hrs in presence of BSA by microtiter broth dilution method; type: functional
How it was run: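 MIC by microtiter broth dilution against MRSA USA300, with bovine serum albumin added to the medium to assess the effect of protein binding.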

SMILES | MIC (Staphylococcus aureus [1]) [mg/L] | MIC (Staphylococcus aureus [2]) [mg/L] | MIC (Staphylococcus aureus [3]) [mg/L] | MIC (Staphylococcus aureus [4]) [mg/L] | MIC (Enterococcus faecalis [5]) [mg/L] | MIC (Pseudomonas aeruginosa [6]) [mg/L] | Activity (Staphylococcus aureus [7]) | Activity (Staphylococcus aureus [8]) | Activity (Staphylococcus aureus [9]) | Activity (Staphylococcus aureus [10]) | Activity (Enterococcus faecalis [11]) | Activity (Pseudomonas aeruginosa [12]) | MEC (Staphylococcus aureus [13]) [µg/mL] | pKi [14] | Activity (Escherichia coli) | hemolysis at 1 h, 200 µM [15] [%] | viability at 24 h, 100 µM [16] [%] | MIC (Staphylococcus aureus [17]) [mg/L]
Cc1c(O)c(Cl)cc2c1OC1(C2=O)C(Cl)=C(Cl)C(=O)N1Cc1ccc(C(F)(F)F)cc1 (stereo unspecified) | 16 (≈ 32.5 µM) | 16 (≈ 32.5 µM) | 16 (≈ 32.5 µM) | 16 (≈ 32.5 µM) | 32 (≈ 65 µM) | > 32 | Active | Active | Active | Active | Active | Active |  |  |  |  |  | 
CCCCCCN1C(=O)C(Cl)=C(Cl)C12Oc1c(cc(Cl)c(O)c1C)C2=O (stereo unspecified) | 4 (≈ 9.55 µM) | 4 (≈ 9.55 µM) | 4 (≈ 9.55 µM) | 8 (≈ 19.1 µM) | 8 (≈ 19.1 µM) | > 32 | Active | Active | Active | Active | Active | Active |  |  |  |  |  | 
CCCCCCc1c(O)c(Cl)cc2c1OC1(C2=O)C(Cl)=C(Cl)C(=O)N1Cc1ccc(C)cc1 (stereo unspecified) | 1 (≈ 1.97 µM) | 0.5 (≈ 0.983 µM) | 0.5 (≈ 0.983 µM) | 0.5 (≈ 0.983 µM) | 1 (≈ 1.97 µM) | > 32 | Active | Active | Active | Active | Active | Active | 0.25 | 6.82 |  |  |  | 
Cc1c(O)c(Cl)cc2c1OC1(C2=O)C(Cl)=C(Cl)C(=O)N1C (stereo unspecified) | > 32 | > 32 | > 32 | > 32 | > 32 | > 32 | Active | Active | Active | Active | Active | Active |  |  |  |  |  | 
C=CCN1C(=O)C(Cl)=C(Cl)C12Oc1c(cc(Cl)c(O)c1C)C2=O (stereo unspecified) | > 32 | > 32 | > 32 | > 32 | > 32 | > 32 | Active | Active | Active | Active | Active | Active |  |  |  |  |  | 
CCCCCCc1c(O)c(Cl)cc2c1OC1(C2=O)C(Cl)=C(Cl)C(=O)N1Cc1ccccc1 (stereo unspecified) | 1 (≈ 2.02 µM) | 1 (≈ 2.02 µM) | 1 (≈ 2.02 µM) | 2 (≈ 4.04 µM) | 2 (≈ 4.04 µM) | > 32 | Active | Active | Active | Active | Active | Active | 0.25 | 6.24 |  |  |  | 
CCCCCCc1c(O)c(Cl)cc2c1OC1(C2=O)C(Cl)=C(Cl)C(=O)N1C (stereo unspecified) | 4 (≈ 9.55 µM) | 4 (≈ 9.55 µM) | 4 (≈ 9.55 µM) | 4 (≈ 9.55 µM) | 8 (≈ 19.1 µM) | > 32 | Active | Active | Active | Active | Active | Active | 1 | 5.49 | Active | < 15 | > 95 | > 32
Cc1c(O)c(Cl)cc2c1OC1(C2=O)C(Cl)=C(Cl)C(=O)N1Cc1ccccc1 (stereo unspecified) | > 32 | > 32 | 32 (≈ 75.4 µM) | 32 (≈ 75.4 µM) | > 32 | > 32 | Active | Active | Active | Active | Active | Active |  |  |  |  |  | 
C=CCN1C(=O)C(Cl)=C(Cl)C12Oc1c(cc(Cl)c(O)c1CCCCCC)C2=O (stereo unspecified) | 4 (≈ 8.99 µM) | 4 (≈ 8.99 µM) | 4 (≈ 8.99 µM) | 4 (≈ 8.99 µM) | 8 (≈ 18 µM) | > 32 | Active | Active | Active | Active | Active | Active |  |  |  |  |  | 
CCCCCCc1c(O)c(Cl)cc2c1OC1(C2=O)C(Cl)=C(Cl)C(=O)N1CCc1ccccc1 (stereo unspecified) | 1 (≈ 1.97 µM) | 0.5 (≈ 0.983 µM) | 0.5 (≈ 0.983 µM) | 0.5 (≈ 0.983 µM) | 1 (≈ 1.97 µM) | > 32 | Active | Active | Active | Active | Active | Active | 0.25 | 6.39 |  | < 5 | > 95 | 
CCCCCCCCCCCCN1C(=O)C(Cl)=C(Cl)C12Oc1c(cc(Cl)c(O)c1C)C2=O (stereo unspecified) | 2 (≈ 3.98 µM) | 2 (≈ 3.98 µM) | 1 (≈ 1.99 µM) | 2 (≈ 3.98 µM) | 0.5 (≈ 0.994 µM) | > 32 | Active | Active | Active | Active | Active | Active | 0.5 | 6.00 |  |  |  | 
CCCCCCc1c(O)c(Cl)cc2c1OC1(C2=O)C(Cl)=C(Cl)C(=O)N1CCCCCC (stereo unspecified) | 1 (≈ 2.05 µM) | 1 (≈ 2.05 µM) | 1 (≈ 2.05 µM) | 1 (≈ 2.05 µM) | 2 (≈ 4.09 µM) | > 32 | Active | Active | Active | Active | Active | Active | 0.067 | 5.89 |  | < 5 | > 95 | 32
CCCCCCc1c(O)c(Cl)cc2c1OC1(C2=O)C(Cl)=C(Cl)C(=O)N1Cc1ccc(C(F)(F)F)cc1 (stereo unspecified) | 2 (≈ 3.55 µM) | 2 (≈ 3.55 µM) | 2 (≈ 3.55 µM) | 2 (≈ 3.55 µM) | 2 (≈ 3.55 µM) | > 32 | Active | Active | Active | Active | Active | Active | 1 | 6.24 |  |  |  | 
CCCCCCCCCCCCN1C(=O)C(Cl)=C(Cl)C12Oc1c(cc(Cl)c(O)c1CCCCCC)C2=O (stereo unspecified) | 8 (≈ 14 µM) | 16 (≈ 27.9 µM) | 16 (≈ 27.9 µM) | 8 (≈ 14 µM) | 8 (≈ 14 µM) | > 32 | Active | Active | Active | Active | Active | Active |  |  |  |  |  | 
